# Screening data as filed in PubChem.
# Shown is part of a subset that was picked to be rich in hits.
# HSF-1 act = HSF-1 activators, primary screen, NIH3T3-HGL cells, MG132 stress, luminescence, single point; 1.7% of 300,000 active; NIH3T3-HGL HSF-1 luciferase reporter, 8 h; 100% = twice DMSO control signal; activation, % at 9 µM;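 active means mean replicate activation of at least 50% with a set share of replicates each reaching 50%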;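 further: 0% = median of the neutral control wells and 100% = twice that signal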
# T cruzi inh = inhibitors of intracellular T. cruzi growth, primary screen, luminescence, NIH3T3 host cells | T. cruzi beta-gal in NIH3T3, 90 h | inhibition, % (concentration not given with the values) | 1.4% of 300,000 active;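 active means mean inhibition across valid replicates above about 55%, limit read from the data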;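 further: signal also drops with host cell toxicity which is not excluded here; 0% = plate median of DMSO wells and 100% = zero luminescence signal; higher percent means less beta-gal luminescence so fewer parasites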
#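 Material: NIH/3T3 host cells with β-galactosidase reporter T. cruzi; Input: 5,000 host fibroblasts per well; Medium: DMEM, 2% fetal bovine serum; Compound: 50 nL DMSO compound solution per well; Schedule: 3 h host attachment, then at least 90 h co-culture; Detection: luminescent β-galactosidase signal after 60 min lysis.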
# HSF1 inhib = HSF1 inhibitors in luciferase reporter cells, primary screen, cell-based, NIH3T3, luminescence. activity change, negative = inhibition, % at 7.5 µM (by protocol). 0.77% of 300,000 active. NIH3T3-HGL HSE-luciferase, MG132-induced, luminescence 8 h; stronger effect = lower value;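 active means more than half of replicate wells show activity change below -50%, luminescence cut by over half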;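 further: luciferase reports HSF-1 transcriptional activity via heat shock element; 0% = median of DMSO wells and -100% = zero luminescence signal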
# Hsp70 act = Hsp70 transcriptional activators, primary screen, cell-based, HeLa, Hsp70 promoter luciferase, luminescence, 10 µM | AID 1203, 2008 | activation, % at 10 µM | HeLa Hsp70 promoter luciferase reporter; scaled: vehicle 0, proteasome-inhibitor control 100% | 0.04% of 200,000 active;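 active means activation above the mean across all tested compounds plus 3 SD, cutoff set per campaign, cut at about 5.5% in these data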;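 further: 100% = MG132 at 30 µM as the positive control and 0% = DMSO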
# Lmaj promast = Leishmania major promastigote growth inhibition, primary screen; Leishmania major promastigotes, resazurin fluorescence viability; inhibition, % at 10 µM; 9% of 200,000 active; AID 1063, 2008; in the data active means inhibition above about 50%;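 further: promastigotes grown with compound for 44 hours at 28 °C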
# Starred values were filed as active, the others as inactive; x = no result given.
SMILES,HSF-1 act,T cruzi inh,HSF1 inhib,Hsp70 act,Lmaj promast
COc1ccc(NC(=O)c2ccc(COc3ccccc3Br)o2)c(OC)c1,-7,32,-2,x,x
C(=N\n1cnnc1)/c1ccc(OCc2ccccc2)cc1,x,x,x,0,2
O=C(NCCc1ccccc1)c1ccc2nc(-c3ccco3)c(-c3ccco3)nc2c1,1,-1,7,0,72*
O=[N+]([O-])c1ccc(Nc2ccccc2F)nc1,24,13,3,0,-5
Fc1ccc(N=Cc2ccc[nH]2)cc1,-9,1,-1,x,x
O=C(c1ccncc1)N(c1ccc2oc3c(c2c1)CCCC3)S(=O)(=O)c1ccc(F)cc1,7,9,12,0,-5
Cc1ccc(N(CC(=O)Nc2ccc3c(c2)OCCO3)S(=O)(=O)c2c(C)n[nH]c2C)cc1,-5,6,-2,0,41
COc1ccc(C(=O)N2CCN(c3ncccn3)CC2)cc1[N+](=O)[O-],4,-3,-3,x,x
CC(C)[C@H](NC(=O)c1ccc(Cl)c([N+](=O)[O-])c1)C(=O)NCc1ccc(F)cc1,-12,-8,-6,0,-2
CCN(CC)CCN(Cc1cc2cc3c(cc2[nH]c1=O)OCO3)C(=S)NCCOC,25,-10,7,x,x
Cc1cc([N+](=O)[O-])ccc1NC(=O)CSc1nccc(=O)[nH]1,7,-8,1,0,-7
COc1ccc(CCn2c(Br)nc3c2c(=O)[nH]c(=O)n3C)cc1,1,-22,-11,0,91*
CCOc1ccccc1NC(=O)COC(=O)CSc1ccc(Cl)cc1,-5,-21,-9,0,57*
Cc1nc(NC2=NCN(CCCN3CCOCC3)CN2)nc2c(C)cccc12,x,x,x,0,88*
COc1ccc(CNC(=O)CN(C(=O)CCC(=O)Nc2ccccn2)c2cccc(C)c2)cc1,5,31,4,0,50*
Cc1ccc2nc(-c3sc4nc(C)cc(C)c4c3N)[nH]c2c1,-66,26,-61*,0,-2
COc1ccc(N(Cc2ccco2)C(=O)c2ccccc2F)cc1OC,0,-2,-2,0,59*
COc1ccc2[nH]c(=O)c(CN(Cc3ccco3)Cc3nnnn3Cc3ccccc3)cc2c1,-2,-10,1,0,1
COCCNCCCCOc1ccccc1-c1ccccc1,-4,-10,-9,0,52*
CCc1noc(C)c1C(=O)Nc1ccc(F)c(F)c1,-4,-21,1,x,x
COc1ccc(C(=O)C2CCCN(C(=O)c3ccc4cc[nH]c4c3)C2)c(C)c1 (stereo not given),6,9,5,0,0
CC(=O)c1ccc(N2CCN(C(=O)c3ccco3)C(C)C2)c(F)c1 (stereo not given),x,-1,x,0,64*
CCC(C)(C(=O)NC1CCCC1)N(C(=O)CNC(=O)c1ccccc1)c1c(C)n(C)n(-c2ccccc2)c1=O (stereo not given),-1,-4,-5,0,-2
COC(=O)c1ccc(NC(=O)C2C3C=CC(C3)C2C(=O)O)cc1 (stereo not given),-53,-14,-52*,x,x
O=C(CSC(=S)N1CCCCC1)Nc1ncc2c(n1)CCCC2=O,-59,0,-52*,x,x
SMILES,HSF-1 act,T cruzi inh,HSF1 inhib,Hsp70 act,Lmaj promast
Cc1ccccc1OCC(=O)NCCCNC(=O)c1cccnc1,56*,8,14,x,x
COc1ccc(-c2cc(C(F)F)n3ncc(C(=O)N4CCN(C)CC4)c3n2)cc1,-10,5,-1,0,98*
O=C(Nc1nc2c(s1)CCCC2)c1cccnc1,25,-45,14,0,-6
O=C(CN(C(=O)c1ccc(Cl)cc1)C1CCCCC1)Nc1ccc(Cl)c([N+](=O)[O-])c1,26,42,19,0,85*
COc1ccccc1OCC#CCNC1CCCCC1C (stereo not given),-10,0,-1,0,78*
Cc1noc(C)c1S(=O)(=O)N1CCC(C(=O)N2CCN(c3ccc(Cl)cc3)CC2)CC1,-20,6,-2,0,68*
Cc1ccccc1OCCNC(=S)Nc1ccccc1,9,0,1,0,8
CCCn1c(=O)n(N)c2ccccc21,10,-13,2,0,-7
Cc1ccc2c(C)c(C(=O)N(Cc3cccs3)C3CCS(=O)(=O)C3)oc2c1 (stereo not given),16,9,5,0,88*
CCCCC(CC)CN1C(=O)/C(=C/c2ccncc2)SC1=S (stereo not given),19,-5,10,0,97*
O=C(CSc1ncccc1-c1nc2ccccc2[nH]1)N1CCN(c2ccccc2F)CC1,13,2,1,0,12
CCN(CC)C(=O)CSc1nnc(-c2ccc(S(=O)(=O)N3CCCC3)cc2)o1,-6,4,-7,0,99*
CCN(CC)CCN(C(=O)C1CCCCC1)c1nc2cc3c(cc2s1)OCO3,8,61*,6,x,x
Cn1c(Cl)nc2ccccc21,7,5,2,0,-4
Cc1ccc(OCC(=O)Nc2ccc3c(c2)OCO3)cc1C,5,-1,-5,0,-7
Cc1ccc(C)c(NC(=O)CSc2nnc(-c3ccccc3)o2)c1,-1,4,1,0,-8
Cc1ccc(-c2nn(-c3cc(N4CCNCC4)ccc3[N+](=O)[O-])c(=O)c3ccccc23)cc1,14,73*,-2,0,101*
CCNC(=S)NCc1ccco1,10,-14,12,0,59*
CC1CCCCC1NC(=O)NC(=O)CCl (stereo not given),17,-16,2,0,98*
CCc1ccc2oc(-c3cc(N=Cc4cccc(OC)c4O)ccc3O)nc2c1,-4,64*,-7,0,3
CCOc1ccc2nc(N3CCCCCC3)sc2c1,72*,5,45,0,8
CC(=O)c1sc2nsc(SCCN3CCOCC3)c2c1N,-9,-7,-2,x,x
COc1cc(OC)c(N(C)S(=O)(=O)c2cccc(C(=O)OCC(=O)c3c[nH]c4ccccc34)c2)cc1Cl,44,19,15,0,97*
Cc1ccc(OCc2nnc(SCC(=O)Nc3ccc4c(c3)OCCO4)n2Cc2ccco2)cc1,5,-21,9,0,96*
COc1cc2c(cc1NC(=O)CSc1nnc(Cc3cccs3)n1Cc1ccco1)oc1ccccc12,37,51,18,0,91*
O=C(Oc1ccccc1Cl)C1CCN(C(=O)c2ccc(F)cc2)CC1,-4,-21,0,x,x
